What is called Ki is the dissociation constant of the complex between target and ligand, obtained from inhibition or displacement. In general, inhibition refers to the share of the control response that was lost under treatment.

The record followed here is ChEMBL document CHEMBL4043101, “Potent haloperidol derivatives covalently binding to the dopamine D2 receptor” (Bioorg Med Chem, 2017).

Assay [1] has as its target T1, D(2) dopamine receptor (Homo sapiens, UniProt P14416). The assay can be described thus: Displacement of [3H]spiperone from human D2long receptor expressed in CHO cell membranes by radioligand binding assay.
The target in assay [2] is T1, D(2) dopamine receptor. As to the kind of experiment: Displacement of [3H]spiperone from human D2short receptor expressed in CHO cell membranes by radioligand binding assay. Background: In a radioligand displacement assay an active substance lowers the binding of a labelled ligand.
A short description of assay [3]: Displacement of [3H]spiperone from human D2short receptor L2.64C mutant expressed in HEK293T cell membranes by radioligand binding assay. The conditions noted are these: hek-293t. The method in brief:
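Membranes from HEK 293T cells transiently transfected with the mutant receptor in pcDNA3.1 were used for competition binding against [3H]spiperone (81 Ci/mmol), final 0.15-0.30 nM. Nonspecific binding was defined with 10 µM haloperidol. Protein was measured by Lowry with a BSA standard. IC50 came from a sigmoid nonlinear fit and was converted to Ki by Cheng-Prusoff.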

For the next assay, the target named is D(3) dopamine receptor (Homo sapiens, UniProt P35462). As to the kind of experiment: Displacement of [3H]spiperone from human D3 receptor expressed in CHO cell membranes by radioligand binding assay.
Assay [4] can be described thus: Displacement of [3H]spiperone from human dopamine D4.4 receptor expressed in CHO cell membranes by radioligand binding assay. The method, boiled down:
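Competition binding used membranes from CHO cells stably expressing human D4.4R, at 4-10 µg protein/tube, with [3H]spiperone final 0.15-0.30 nM (KD 0.14-0.25 nM, Bmax 1000-1700 […]). Nonspecific binding was defined with 10 µM haloperidol. Ki was obtained by sigmoid fit to IC50 and then Cheng-Prusoff. Each Ki is the mean of two independent experiments, each run in triplicate.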

For assay [5], the species on record is Homo sapiens. The assay can be described thus: Selectivity index, ratio of Ki for human D3 receptor expressed in CHO cell membranes to Ki for human D2short receptor expressed in CHO cell membranes. Type of assay: cell-based. The method in brief:
(§1)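 Ratios of Ki values from [3H]spiperone competition binding on CHO membranes stably expressing human D2short, D3 or D4.4 receptors. The D3 and D4 Ki values are each divided by the D2short Ki.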

The species entered for assay [6] is Homo sapiens. As to the kind of experiment: Selectivity index, ratio of Ki for human dopamine D4.4 receptor expressed in CHO cell membranes to Ki for human D2short receptor expressed in CHO cell membranes. Type of assay: cell-based. The method in brief: as §1
Assay [7] is filed under the species Homo sapiens. The assay can be described thus: Selectivity index, ratio of Ki for human D2short receptor expressed in CHO cell membranes to Ki for human D2short receptor L2.64C mutant expressed in HEK293T cell membranes. Type of assay: cell-based. The method in brief: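 Ratio of the D2short Ki from CHO membranes to the Ki measured at the transiently expressed L2.64C mutant in HEK 293T membranes. Both Ki values come from [3H]spiperone competition binding with Cheng-Prusoff conversion.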

The subject of assay [8] is D(2) dopamine receptor (Homo sapiens), P14416 [L94C]. As to the kind of experiment: Irreversible inhibition of [3H]spiperone binding to human D2short receptor L2.64C mutant expressed in HEK293T cell membranes incubated for 120 mins followed by compound wash out by radioligand depletion assay. The conditions noted are these: HEK-293T. The method, boiled down: (§2)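 For screening, membranes from HEK 293T cells expressing the D2short L2.64C mutant (50 µg/mL protein) were preincubated with compound for 120 min at 37 °C in pH 7.4 Tris buffer. The reference, haloperidol, was used at 20 nM. Membranes were centrifuged and washed four times for 30 min each. Residual specific [3H]spiperone binding was normalized to nonspecific 0% and total 100%. Values are the mean of 2-4 experiments, each in quadruplicate, ±SD.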

For assay [9] the test system is unchanged. The assay can be described thus: Irreversible inhibition of [3H]spiperone binding to human D2short receptor L2.64C mutant expressed in HEK293T cell membranes at 5 uM incubated for 120 mins followed by compound wash out by radioligand depletion assay. To be noted: HEK-293T. The method in brief: as §2
The test system is the same in assay [10]. As to the kind of experiment: Irreversible inhibition of [3H]spiperone binding to human D2short receptor L2.64C mutant expressed in HEK293T cell membranes at 20 uM incubated for 120 mins followed by compound wash out by radioligand depletion assay. To be noted: HEK-293T. The method in brief: as §2
The test system is the same in assay [11]. As to the kind of experiment: Irreversible inhibition of [3H]spiperone binding to human D2short receptor L2.64C mutant expressed in HEK293T cell membranes assessed as remaining [3H]spiperone binding at 5 and 20 uM incubated for 120 mins followed by compound wash out by radioligand depletion assay. To be noted: HEK-293T. The method in brief: as §2
Assay [12] has the same test system. The assay can be described thus: Irreversible inhibition of [3H]spiperone binding to human D2short receptor L2.64C mutant expressed in HEK293T cell membranes assessed as covalent binding at 5 and 20 uM incubated for 120 mins followed by compound wash out by radioligand depletion assay. The arrangement: scale not given: the % may be the effect or the level left. The conditions noted are these: HEK-293T. The method in brief:
as §2

The subject of assay [13] is HEK-293T. As to the kind of experiment: Inhibition of [3H]spiperone binding to human D2short receptor L2.64C mutant expressed in HEK293T cell membranes at 2 and 5 uM incubated for 30 mins by radioligand depletion assay.
In assay [14] the test system is HEK-293T. As to the kind of experiment: Inhibition of [3H]spiperone binding to human D2short receptor L2.64C mutant expressed in HEK293T cell membranes at 2 and 5 uM incubated for 120 mins by radioligand depletion assay.
For assay [15], the system named is D(2) dopamine receptor (Homo sapiens), P14416 [L94C]. As to the kind of experiment: Irreversible inhibition of [3H]spiperone binding to human D2short receptor L2.64C mutant expressed in HEK293T cell membranes at 1 uM incubated for 120 mins followed by compound wash out by radioligand depletion assay. To be noted: HEK-293T. The method in brief: as §2
The test system is the same in assay [16]. The assay can be described thus: Irreversible inhibition of [3H]spiperone binding to human D2short receptor L2.64C mutant expressed in HEK293T cell membranes at 10 uM incubated for 120 mins followed by compound wash out by radioligand depletion assay. To be noted: HEK-293T. The method in brief: as §2
For assay [17], the system named is HEK-293T. The assay can be described thus: Inhibition of [3H]spiperone binding to human D2short receptor L2.64C mutant expressed in HEK293T cell membranes at 1 and 5 uM incubated for 30 mins by radioligand depletion assay. The method, boiled down: (§3)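 For kinetics, mutant receptor membranes from HEK 293T cells (50 µg/mL protein) were preincubated with compound at two concentrations for 15 to 240 min, at 37 °C, pH 7.4. The buffer was Tris/EDTA/MgCl2/bacitracin/trypsin inhibitor. Incubation was stopped by centrifugation, then membranes were washed four times (30 min resuspension each). Remaining specific [3H]spiperone binding was then measured, with 10 µM haloperidol defining nonspecific binding. Data were normalized to nonspecific 0% and total 100%.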

Assay [18] concerns HEK-293T. As to the kind of experiment: Inhibition of [3H]spiperone binding to human D2short receptor L2.64C mutant expressed in HEK293T cell membranes at 1 and 5 uM incubated for 240 mins by radioligand depletion assay. To be noted: in the assay text read “120 mins” for “240 mins”. The method in brief:
as §3

Assay [19] concerns HEK-293T. As to the kind of experiment: Inhibition of [3H]spiperone binding to human D2short receptor L2.64C mutant expressed in HEK293T cell membranes at 2 and 5 uM incubated for 240 mins by radioligand depletion assay.

T1 sequence (P14416 whole entry): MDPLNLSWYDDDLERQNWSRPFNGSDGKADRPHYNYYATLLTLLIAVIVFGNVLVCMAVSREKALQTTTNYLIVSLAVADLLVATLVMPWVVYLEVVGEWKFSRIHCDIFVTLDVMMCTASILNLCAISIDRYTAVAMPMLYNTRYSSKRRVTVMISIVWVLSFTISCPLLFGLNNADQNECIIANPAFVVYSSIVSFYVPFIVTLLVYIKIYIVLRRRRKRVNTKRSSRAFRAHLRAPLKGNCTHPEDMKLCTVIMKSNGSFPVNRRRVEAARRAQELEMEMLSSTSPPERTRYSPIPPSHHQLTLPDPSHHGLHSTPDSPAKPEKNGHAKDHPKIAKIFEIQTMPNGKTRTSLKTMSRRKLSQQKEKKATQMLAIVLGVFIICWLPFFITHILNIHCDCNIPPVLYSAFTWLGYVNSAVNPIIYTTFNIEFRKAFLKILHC
Sequence of D(2) dopamine receptor (Homo sapiens), P14416 [L94C] (P14416 whole entry L94C): as the sequence (P14416 whole entry) above, with L94C counted along it
Sequence of D(3) dopamine receptor (P35462 whole entry): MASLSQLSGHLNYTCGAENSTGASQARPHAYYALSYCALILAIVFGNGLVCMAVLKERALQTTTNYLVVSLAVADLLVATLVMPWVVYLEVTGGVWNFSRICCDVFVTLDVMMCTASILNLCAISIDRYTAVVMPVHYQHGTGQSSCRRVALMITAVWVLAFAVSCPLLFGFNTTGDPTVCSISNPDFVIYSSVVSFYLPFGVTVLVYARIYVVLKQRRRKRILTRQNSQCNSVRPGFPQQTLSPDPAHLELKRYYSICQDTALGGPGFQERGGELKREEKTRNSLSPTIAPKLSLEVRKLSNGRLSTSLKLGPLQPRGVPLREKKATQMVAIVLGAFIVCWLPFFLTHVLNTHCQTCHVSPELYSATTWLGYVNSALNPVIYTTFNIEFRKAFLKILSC

On to `O=C(NCCN1CCC(O)(c2ccc(Cl)cc2)CC1)NCCN1C(=O)C=CC1=O`, for which the Ki at D(2) dopamine receptor [1] was 2200 nM; on D(2) dopamine receptor [2] it was 1500 nM; in [3] it was 860 nM; on D(3) dopamine receptor it was 690 nM; in [4] it was more than 50000 nM. Moreover, the Ratio Ki was 0.46 in the assay filed under Homo sapiens [5], more than 33 in the assay filed under Homo sapiens [6] and 1.7 in the assay filed under Homo sapiens [7]. Moreover, the inhibition result in [8] was “Dose-dependent effect”; in assay [9] it was 60 to 85%; in [10] it was 70 to 95%; in the assay with HEK-293T [13] it was 70 to 85%; in the assay with HEK-293T [14], more than 90%. The results for the Activity in [11] and in assay [12] were 5% and more than 90%, respectively.
In the case of `O=C(CCCN1CCC(O)(c2ccc(Cl)cc2)CC1)c1ccc(OCCSSCCO)cc1`, the Ki was 240 nM at D(2) dopamine receptor [1]; 73 nM on D(2) dopamine receptor [2]; 330 nM in assay [3]; 140 nM on D(3) dopamine receptor; 970 nM in assay [4]. For the same molecule, the Ratio Ki in the assay listed under Homo sapiens [5] was found to be 1.9; in the assay listed under Homo sapiens [6] it was 13; in the assay listed under Homo sapiens [7], 0.22. In addition, the inhibition result in [8] was “Dose-dependent effect”; in assay [15], 20%; in assay [16], less than 70%.
Regarding `[N-]=[N+]=NCCSSCCn1cc(C(=O)CCCN2CCC(O)(c3ccc(Cl)cc3)CC2)nn1`, the inhibition constant (Ki) worked out at 260 nM on D(2) dopamine receptor [1]; 140 nM on D(2) dopamine receptor [2]; 320 nM in assay [3]; 210 nM on D(3) dopamine receptor; 3200 nM in assay [4]. Besides, the Ratio Ki in the assay listed under Homo sapiens [5] is 1.5; in the assay filed under Homo sapiens [6], 23; in the assay filed under Homo sapiens [7], 0.44. For the same molecule, the inhibition result in [8] is “Dose-dependent effect”; in assay [15], 60 to 85%; in assay [9], 70 to 95%; in the assay with HEK-293T [17] it was 80%; with HEK-293T [18], 86%.
Take `COc1cc(CCN2CCC(O)(c3ccc(Cl)cc3)CC2)ccc1OCCSSCCN`: the inhibition constant (Ki) at D(2) dopamine receptor [1] worked out at 1500 nM; at D(2) dopamine receptor [2], 1500 nM; in assay [3], 550 nM; at D(3) dopamine receptor it was 390 nM; in [4], 1100 nM. For the same molecule, the Ratio Ki in the assay filed under Homo sapiens [5] came to 0.26; in the assay listed under Homo sapiens [6], 0.73; in the assay filed under Homo sapiens [7], 2.7. Also, the inhibition entry in [8] was “Dose-dependent effect”; in assay [9], 60 to 85%; in [10], 70 to 95%; with HEK-293T [13] it was 72%; with HEK-293T [19], 82%.
Consider `O=C(CCCN1CCC(O)(c2ccc(Cl)cc2)CC1)c1ccc(F)cc1` [HALOPERIDOL], for which the affinity in assay [4], expressed as Ki, was 7.2 nM.
Consider `COc1cc(CCN2CCC(O)(c3ccc(Cl)cc3)CC2)ccc1OCCCSSCCN`, for which the Ki was 1000 nM on D(2) dopamine receptor [1]; 940 nM on D(2) dopamine receptor [2]; 850 nM in [3]; 600 nM at D(3) dopamine receptor; 1500 nM in assay [4]. For the same molecule, the Ratio Ki in the assay listed under Homo sapiens [5] stood at 0.63; in the assay listed under Homo sapiens [6], 1.6; in the assay filed under Homo sapiens [7], 1.1. For the same molecule, the inhibition entry in assay [8] was “Dose-dependent effect”; in assay [9] it was 60 to 85%; in [10] it was 70 to 95%; with HEK-293T [13], 87%; in the assay on HEK-293T [19] it was 85%. In addition, the results for the Activity in [11] and in assay [12] were 10% and more than 90%, respectively.
